According to ChEMBL document CHEMBL2346664, “Synthesis, characterization and in vitro anticancer evaluation of novel 1,2,4-triazolin-3-one derivatives” (2013):
Activity calls are given as the source filed them. No cut-off for these calls is given here.

Tests used:
[1] = Growth inhibition of human Hs 578T cells assessed as cell growth at 10 '-6 M after 48 hrs by sulforhodamine B assay; format: functional; conditions: read-out: Activity
ACHN [2] = test: Growth inhibition of human ACHN cells assessed as cell growth at 10 '-6 M after 48 hrs by sulforhodamine B assay; format: functional; conditions: read-out: Activity
Summary of the method: (§1)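 Percent growth at each of the five concentrations of the 48 h continuous-exposure NCI SRB screen. Drug stocks were in DMSO at 400× the top final concentration and diluted in medium with gentamicin. Growth was calculated as [(Ti-Tz)/(C-Tz)]×100 when Ti ≥ Tz, or [(Ti-Tz)/Tz]×100 when Ti < Tz. Tz plates were fixed at drug addition; untreated wells served as control. Absorbance was read at 515 nm.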

786-0 [3] = test: Growth inhibition of human 786-0 cells assessed as cell growth at 10 '-6 M after 48 hrs by sulforhodamine B assay; format: functional; conditions: 786-0, 48 h, read-out: Activity; summary of the method: as §1
[4] = Growth inhibition of human NCI-ADR-RES cells assessed as cell growth at 10 '-6 M after 48 hrs by sulforhodamine B assay; format: functional; conditions: read-out: Activity
OVCAR-3 = test: Growth inhibition of human OVCAR3 cells assessed as cell growth at 10 '-6 M after 48 hrs by sulforhodamine B assay; format: functional; conditions: OVCAR-3, 48 h, read-out: Activity
SK-MEL-28 = test: Growth inhibition of human SK-MEL-28 cells assessed as cell growth at 10 '-6 M after 48 hrs by sulforhodamine B assay; format: functional; conditions: SK-MEL-28, 48 h, read-out: Activity
KM12 [5] = test: Growth inhibition of human KM12 cells assessed as growth inhibition at 10 uM after 48 hrs by sulforhodamine B assay; format: functional; conditions: KM12, 48 h, read-out: GI
MOLT-4 = test: Growth inhibition of human MOLT4 cells assessed as growth inhibition at 10 uM after 48 hrs by sulforhodamine B assay; format: functional; conditions: MOLT-4, 48 h, read-out: GI
K562 [6] = test: Growth inhibition of human K562 cells assessed as growth inhibition at 10 uM after 48 hrs by sulforhodamine B assay; format: functional; conditions: K562, 48 h, read-out: GI
HL-60(TB) = test: Growth inhibition of human HL-60(TB) cells assessed as growth inhibition at 10 uM after 48 hrs by sulforhodamine B assay; format: functional, cell-based
Summary of the method: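 NCI DTP single high-dose primary screen at 10^-5 M across 60 human tumour lines. Growth percent of treated cells is taken relative to untreated controls: values of 0–100 indicate growth inhibition and values below 0 indicate cytotoxicity. Both growth percent and percentage growth inhibition are reported.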

HT-29 = test: Growth inhibition of human HT-29 cells assessed as cell growth at 10 '-6 M after 48 hrs by sulforhodamine B assay; format: functional; conditions: HT-29, 48 h, read-out: Activity
HCT-15 = test: Growth inhibition of human HCT15 cells assessed as cell growth at 10 '-6 M after 48 hrs by sulforhodamine B assay; format: functional; conditions: HCT-15, 48 h, read-out: Activity
K562 [7] = test: Growth inhibition of human K562 cells assessed as cell growth at 10 '-6 M after 48 hrs by sulforhodamine B assay; format: functional; conditions: K562, 48 h, read-out: Activity
MDA-MB-231 [8] = test: Growth inhibition of human MDA-MB-231 cells assessed as cell growth at 10 '-7 M after 48 hrs by sulforhodamine B assay; format: functional; conditions: MDA-MB-231, 48 h, read-out: Activity
ACHN [9] = test: Growth inhibition of human ACHN cells assessed as cell growth at 10 '-7 M after 48 hrs by sulforhodamine B assay; format: functional; conditions: read-out: Activity; summary of the method: as §1
SK-MEL-5 = test: Growth inhibition of human SK-MEL-5 cells assessed as cell growth at 10 '-7 M after 48 hrs by sulforhodamine B assay; format: functional; conditions: SK-MEL-5, 48 h, read-out: Activity
LOX IMVI = test: Growth inhibition of human LOXIMVI cells assessed as cell growth at 10 '-7 M after 48 hrs by sulforhodamine B assay; format: functional; conditions: read-out: Activity
KM12 [10] = test: Growth inhibition of human KM12 cells assessed as cell growth at 10 '-7 M after 48 hrs by sulforhodamine B assay; format: functional; conditions: KM12, 48 h, read-out: Activity
786-0 [11] = test: Growth inhibition of human 786-0 cells assessed as cell growth at 10 '-4 M after 48 hrs by sulforhodamine B assay; format: functional; conditions: 786-0, 48 h, read-out: Activity; summary of the method: as §1
OVCAR-4 = test: Growth inhibition of human OVCAR4 cells assessed as cell growth at 10 '-4 M after 48 hrs by sulforhodamine B assay; format: functional; conditions: OVCAR-4, 48 h, read-out: Activity
HOP-92 = test: Growth inhibition of human HOP92 cells assessed as cell growth at 10 '-4 M after 48 hrs by sulforhodamine B assay; format: functional; conditions: HOP-92, 48 h, read-out: Activity
SN12C = test: Growth inhibition of human SN12C cells assessed as cell growth at 10 '-5 M after 48 hrs by sulforhodamine B assay; format: functional; conditions: read-out: Activity
NCI-H23 = test: Growth inhibition of human NCI-H23 cells after 48 hrs by sulforhodamine B assay; format: functional; conditions: NCI-H23, 48 h
Summary of the method: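 NCI 60-cell-line five-dose screen. Cells were plated at 5,000–40,000/well by doubling time and grown 24 h at 37 °C, 5% CO2. Time-zero plates were TCA-fixed. Drug from DMSO stock was tested at 0.01, 0.1, 1, 10 and 100 µM final for 48 h continuous exposure. Read-out was SRB at 515 nm. GI50 is the concentration giving 50% reduction in net protein increase versus untreated control.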

RPMI-8226 = test: Growth inhibition of human RPMI8226 cells after 48 hrs by sulforhodamine B assay; format: functional; conditions: RPMI-8226, 48 h
MDA-MB-231 [12] = test: Growth inhibition of human MDA-MB-231 cells assessed as growth inhibition at 10 uM after 48 hrs by sulforhodamine B assay; format: functional; conditions: MDA-MB-231, 48 h, read-out: GI
[13] = Growth inhibition of human HCC2998 cells assessed as cell growth at 10 '-7 M after 48 hrs by sulforhodamine B assay; format: functional; conditions: HCC 2998, 48 h, read-out: Activity
[14] = Growth inhibition of human […] cells after 48 hrs by sulforhodamine B assay; format: functional
Summary of the method: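 NCI 60-cell-line five-dose screen at 0.01, 0.1, 1, 10 and 100 µM final. Cells were plated at 5,000–40,000/well and grown 24 h at 37 °C, 5% CO2, then exposed to drug continuously for 48 h. Adherent cells were fixed with cold TCA (10% final) and stained with SRB; absorbance read at 515 nm. GI50 is the concentration where [(Ti-Tz)/(C-Tz)]×100 = 50, with Tz plates fixed at drug addition.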

[15] = read-out: LD50 (the source's name)

Cc1cc(=O)oc2cc(OCCn3c(C)nn(-c4ccc(Cl)cc4)c3=O)ccc12
growth at 1 µM [1]: 68%
growth at 1 µM (ACHN [2]): 95%
growth at 1 µM (786-0 [3]): 97%
growth at 1 µM [4]: 61%
growth at 1 µM (OVCAR-3): 96%
growth at 1 µM (SK-MEL-28): 67%
inhibition of growth at 10 µM (KM12 [5]): 68.6%
inhibition of growth at 10 µM (MOLT-4): 62.4%
inhibition of growth at 10 µM (K562 [6]): 83.7%
growth inhibition (GI) (HL-60(TB)): Active
growth at 1 µM (HT-29): 100%
growth at 1 µM (HCT-15): 80%
growth at 1 µM (K562 [7]): 53%
growth at 0.1 µM (MDA-MB-231 [8]): 88%
growth at 0.1 µM (ACHN [9]): 106%
growth at 0.1 µM (SK-MEL-5): 92%
growth at 0.1 µM (LOX IMVI): 88%
growth at 0.1 µM (KM12 [10]): 105%
growth at 100 µM (786-0 [11]): 15%
growth at 100 µM (OVCAR-4): 40%
growth at 100 µM (HOP-92): 32%
growth at 10 µM (SN12C): 39%
GI50 (NCI-H23): 2830 nM
TGI (NCI-H23): > 1000 nM
CC50 (NCI-H23; [15]): > 1000 nM
GI50 (RPMI-8226): 1100 nM
TGI (RPMI-8226): > 1000 nM
CC50 (RPMI-8226; [15]): > 1000 nM
inhibition of growth at 10 µM (MDA-MB-231 [12]): 52.5%
growth at 0.1 µM [13]: 91%
GI50 [14]: 5700 nM
TGI [14]: > 1000 nM
CC50 [14, 15]: > 1000 nM
